Test results as given in ChEMBL document CHEMBL2057104, “Identification of myricetin and scutellarein as novel chemical inhibitors of the SARS coronavirus helicase, nsP13” (Bioorg Med Chem Lett, 2012).
Calls of active or inactive are those of the source. How the calls were made is not given here.

Assays:
[1] = system: Severe acute respiratory syndrome-related coronavirus; assay: Inhibition of SARS coronavirus nsP13 helicase activity expressed in Escherichia coli Rosetta assessed inhibition of DNA unwinding activity at 10 uM by FRET assay
In short: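 FRET dsDNA-unwinding assay using fluorescein/TAMRA-labelled duplex. When nsP13 unwinds the duplex, fluorescein emission is unquenched. Compound was added to the unwinding reaction at 10 µM, and fluorescence was read at 535 nm.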

[2] = system: MCF-10A; assay: Cytotoxicity in human MCF10A cells at 2 uM measured every 24 hrs for 3 days by hemocytometry; assay type: cell-based; conditions: 72 h
In short: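 MCF10A breast epithelial cells grown at 37°C in 5% CO2 and seeded at 2.0 × 10^5 per well. They were exposed to compound at 2 µM and harvested every 24 h for 3 days. Viable cells were counted by hemacytometer. Results are mean ± standard deviation, n = 6, compared by Student t-test.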

[3] = system: Hepacivirus hominis; assay: Inhibition of HCV NS3 helicase overexpressed in Escherichia coli BL21(DE3) assessed as inhibition of DNA unwinding activity at 10 uM by FRET assay
[4] = Inhibition of SARS coronavirus nsP13 ATP hydrolysis activity expressed in Escherichia coli Rosetta assessed as inhibition of inorganic phosphate release by AM/MG-based colometric analysis in the presence of M13 ssDNA; set-up: species or system Severe acute respiratory syndrome-related coronavirus
In short: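 ATP hydrolysis was measured colorimetrically as phosphate complex formation with ammonium molybdate/malachite green. Reactions ran with a range of compound concentrations. IC50 was derived from the concentration series.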

[5] = system: Severe acute respiratory syndrome-related coronavirus; assay: Inhibition of SARS coronavirus nsP13 ATP hydrolysis activity expressed in Escherichia coli Rosetta assessed as inhibition of inorganic phosphate release at 10 uM by AM/MG-based colometric analysis in the presence of M13 ssDNA
[6] = system: Hepacivirus hominis; assay: Inhibition of HCV NS3 helicase ATP hydrolysis activity overexpressed in Escherichia coli BL21(DE3) assessed as inhibition of inorganic phosphate release by AM/MG-based colometric analysis in the presence of M13 ssDNA

## O=c1cc(-c2ccc(O)cc2)oc2cc(O)c(O)c(O)c12 [SCUTELLAREIN]
[1]
  inhibition: inactive
[2]
  Activity: Non-toxic
[3]
  inhibition: inactive
[4]
  IC50: 860 nM
[5]
  inhibition: > 90%
[6]
  inhibition: inactive
